This note sets out measurements from ChEMBL document CHEMBL4373644, “Fungal natural alkaloid schizocommunin activates the aryl hydrocarbon receptor pathway” (Medchemcomm, 2019).

SMILES strings stand for the structures.

For data set [1], the system named is Huh-7. Briefly: Effect on XAP2 expression in human HuH7 cells at 0.5 uM after 24 hrs by qRT-PCR analysis. The class given is ADME, cell-based. The settings on record: huh-7, 24 h. The method in brief:
(§1)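 Huh7 hepatoma cells in DMEM with 10% FBS at 37 °C, seeded 2.75 × 10^5 per well the day before. Exposed 24 h to 10 μM or 0.5 μM compound, 0.1% final DMSO, against DMSO-only mock. RT-qPCR with 18S rRNA normalisation; fold change by 2–ΔΔCt relative to mock; n = 5; unpaired two-tailed t-test, p < 0.05.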

Data set [2] deals with T1, Aryl hydrocarbon receptor (Homo sapiens, UniProt P35869).
T1 sequence (P35869 whole entry): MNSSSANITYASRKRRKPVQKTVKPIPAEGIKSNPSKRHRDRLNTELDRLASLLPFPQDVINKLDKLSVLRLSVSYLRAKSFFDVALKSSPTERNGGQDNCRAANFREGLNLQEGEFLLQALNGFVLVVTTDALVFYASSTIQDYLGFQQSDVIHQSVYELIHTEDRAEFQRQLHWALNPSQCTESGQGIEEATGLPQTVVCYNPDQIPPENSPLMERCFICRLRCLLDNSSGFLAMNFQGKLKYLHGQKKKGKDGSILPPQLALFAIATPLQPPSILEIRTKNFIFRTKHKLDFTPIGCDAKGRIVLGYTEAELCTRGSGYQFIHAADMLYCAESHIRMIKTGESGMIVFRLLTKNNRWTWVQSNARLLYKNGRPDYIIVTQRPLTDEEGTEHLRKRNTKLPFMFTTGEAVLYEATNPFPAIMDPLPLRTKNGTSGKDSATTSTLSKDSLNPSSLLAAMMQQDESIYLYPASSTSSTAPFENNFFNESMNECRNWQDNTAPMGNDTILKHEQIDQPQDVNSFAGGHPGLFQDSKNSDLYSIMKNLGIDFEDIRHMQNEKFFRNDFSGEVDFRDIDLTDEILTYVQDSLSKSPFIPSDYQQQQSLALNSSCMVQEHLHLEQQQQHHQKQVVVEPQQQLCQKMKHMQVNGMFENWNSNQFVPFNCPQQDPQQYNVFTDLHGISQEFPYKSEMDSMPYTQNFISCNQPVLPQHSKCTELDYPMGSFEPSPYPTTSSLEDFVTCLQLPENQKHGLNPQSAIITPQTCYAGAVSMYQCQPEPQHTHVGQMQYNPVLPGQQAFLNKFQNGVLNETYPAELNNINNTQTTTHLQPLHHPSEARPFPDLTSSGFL
Briefly: Agonist activity at AhR in human HuH7 cells assessed as effect on GSTA1 expression at 0.5 uM after 24 hrs by qRT-PCR analysis. In kind it is cell-based. A digest of the protocol:
as §1
In general terms: Real-time PCR tracks product formation cycle by cycle.

Data set [3] concerns the target T1, Aryl hydrocarbon receptor. Briefly: Agonist activity at AhR in human A549 cells assessed as increase in UGT1A expression at 0.5 uM after 24 hrs by RT-qPCR analysis. In kind it is ADME, cell-based. The settings on record: a549, 24 h. A digest of the protocol:
(§2)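 A549 lung carcinoma cells grown at 37 °C in DMEM with 10% FBS, seeded 2.75 × 10^5 per well one day ahead. Treated 24 h with 10 μM or 0.5 μM compound in 0.1% final DMSO; mock was DMSO only. RNA then analysed by RT-qPCR, normalised to 18S rRNA, 2–ΔΔCt fold change vs mock; n = 3; two-tailed unpaired t-test, p < 0.05.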

In data set [4] the target is T2, CYP1A1 (via AhR) (Homo sapiens, UniProt P35869).
T2 sequence (P35869 whole entry): T1 sequence (P35869 whole entry)
The experiment in a line: Agonist activity at AhR in human HuH7 cells assessed as increase in CYP1A1 expression at 0.5 uM after 24 hrs by microarray analysis relative to control. In kind it is ADME, cell-based. Particulars: read-out: FC; call rule not given here. The method in brief:
(§3)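 Transcriptome screen in Huh7 cells seeded 2.75 × 10^5 per well and treated 24 h with 10 μM or 0.5 μM compound (0.1% final DMSO) or DMSO mock. RNA isolated by column kit and profiled on microarray; expression given as fold change versus mock.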

For data set [5], the system named is A549. The experiment in a line: Effect on AhR expression in human A549 cells at 0.5 uM after 24 hrs by qRT-PCR analysis. The settings on record: a549, 24 h. In kind it is ADME, cell-based. The method in brief: as §2
Data set [6] has as its target T3, CYP1B1 (via AhR) (Homo sapiens, UniProt P35869).
T3 sequence (P35869 whole entry): T1 sequence (P35869 whole entry)
The experiment in a line: Agonist activity at AhR in human HuH7 cells assessed as increase in CYP1B1 expression at 0.5 uM after 24 hrs by microarray analysis relative to control. The settings on record: read-out: FC. In kind it is ADME, cell-based. The method in brief:
as §3

For data set [7], the target named is T1, Aryl hydrocarbon receptor. The experiment in a line: Agonist activity at AhR in human HuH7 cells assessed as increase in UGT1A expression at 0.5 uM after 24 hrs by RT-qPCR analysis. The class given is ADME, cell-based. The method in brief: as §1
For data set [8], the system named is A549. Briefly: Effect on XAP2 expression in human A549 cells at 0.5 uM after 24 hrs by qRT-PCR analysis. In kind it is ADME, cell-based. The settings on record: a549, 24 h. The method in brief:
as §2

The target in data set [9] is T1, Aryl hydrocarbon receptor. The experiment in a line: Agonist activity at AhR in human A549 cells assessed as increase in CYP1B1 expression at 0.5 uM after 24 hrs by RT-qPCR analysis. In kind it is ADME, cell-based. The settings on record: a549, 24 h. A digest of the protocol:
as §2

The target in data set [10] is T1, Aryl hydrocarbon receptor. The experiment in a line: Agonist activity at AhR in human HuH7 cells assessed as effect on ALDH3A1 expression at 0.5 uM after 24 hrs by q-RT-PCR analysis. The class given is cell-based. The method in brief:
as §1

Data set [11] relates to Huh-7. The experiment in a line: Cytotoxicity against human HuH7 cells assessed as reduction in metabolic activity after 24 hrs by MTT assay. The class given is ADME, cell-based. Particulars: Huh-7, 24 h. A digest of the protocol:
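Huh7 cells seeded 10 000 per well, next day given serial dilutions of 0.012–200 μM (2% final DMSO) for 24 h. After a PBS wash, cells incubated 3 h with MTT at 2.5 mg mL–1; crystals dissolved in DMSO, absorbance read at 562 nm and normalised to mock; EC50 from dose–response curve.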

For data set [12], the system named is Huh-7. The experiment in a line: Effect on AhR expression in human HuH7 cells at 0.5 uM after 24 hrs by qRT-PCR analysis. In kind it is ADME, cell-based. Particulars: huh-7, 24 h. A digest of the protocol: as §1
For data set [13], the target named is T1, Aryl hydrocarbon receptor. Briefly: Agonist activity at AhR in human A549 cells assessed as increase in CYP1A1 expression at 0.5 uM after 24 hrs by RT-qPCR analysis. The settings on record: a549, 24 h. In kind it is ADME, cell-based. A digest of the protocol: as §2
The target of data set [14] is T1, Aryl hydrocarbon receptor. Briefly: Agonist activity at AhR in human HuH7 cells after 24 hrs by renilla luciferase reporter gene assay. The class given is cell-based. The method in brief: (§4)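 Huh7 cells seeded 20 000 per well, next day co-transfected with XRE-driven firefly luciferase (pGL4.43 luc2P/XRE) and Renilla plasmids by lipofection. A day later treated 24 h at 0.1, 0.5, 5 or 10 μM, 1% final DMSO, then lysed. Luciferase read in technical triplicate; signal normalised to Renilla and to DMSO vehicle.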
In general terms: A reporter such as luciferase makes a cellular process visible.

Data set [15] deals with T1, Aryl hydrocarbon receptor. Briefly: Agonist activity at AhR in human A549 cells assessed as increase in UGT1A expression at 10 uM after 24 hrs by RT-qPCR analysis. The class given is ADME, cell-based. The settings on record: a549, 24 h. The method in brief: as §2
In data set [16] the target is T3, CYP1B1 (via AhR). The experiment in a line: Agonist activity at AhR in human HuH7 cells assessed as increase in CYP1B1 expression at 10 uM after 24 hrs by microarray analysis relative to control. The class given is ADME, cell-based. The settings on record: read-out: FC. A digest of the protocol:
as §3

The target of data set [17] is T2, CYP1A1 (via AhR). The experiment in a line: Agonist activity at AhR in human HuH7 cells assessed as increase in CYP1A1 expression at 10 uM after 24 hrs by microarray analysis relative to control. The class given is ADME, cell-based. Particulars: read-out: FC. A digest of the protocol: as §3
Data set [18] has as its target T1, Aryl hydrocarbon receptor. The experiment in a line: Agonist activity at AhR in human HuH7 cells assessed as increase in CYP1B1 expression at 10 uM after 24 hrs by RT-qPCR analysis. In kind it is ADME, cell-based. A digest of the protocol:
as §1

Data set [19] concerns the target T1, Aryl hydrocarbon receptor. Briefly: Agonist activity at AhR in human A549 cells assessed as increase in ALDH3A1 expression at 10 uM after 24 hrs by q-RT-PCR analysis. In kind it is cell-based. Particulars: a549, 24 h. A digest of the protocol: as §2
Data set [20] has as its target T4, AhR (aryl hydrocarbon receptor) (Homo sapiens, UniProt P35869).
T4 sequence (P35869 whole entry): T1 sequence (P35869 whole entry)
Briefly: Agonist activity at AhR in human HuH7 cells at 10 uM after 24 hrs by renilla luciferase reporter gene assay relative to control. The settings on record: read-out: FC. The class given is cell-based. The method in brief:
as §4

Data set [21] deals with T1, Aryl hydrocarbon receptor. Briefly: Agonist activity at AhR in human HuH7 cells assessed as increase in UGT1A expression at 10 uM after 24 hrs by RT-qPCR analysis. In kind it is ADME, cell-based. A digest of the protocol: as §1
Data set [22] deals with T1, Aryl hydrocarbon receptor. The experiment in a line: Agonist activity at AhR in human HuH7 cells assessed as reduction in ALDH3A1 expression at 10 uM after 24 hrs by q-RT-PCR analysis relative to control. The class given is cell-based. The method in brief:
as §1

Data set [23] concerns the target T1, Aryl hydrocarbon receptor. The experiment in a line: Agonist activity at AhR in human HuH7 cells assessed as effect on GSTA1 expression at 10 uM after 24 hrs by qRT-PCR analysis. The class given is cell-based. The method in brief:
as §1

On to `O=C1Nc2ccccc2/C1=C\c1nnc2ccccc2c1Cl`, for which the Activity entry was “Not Active” in the data set with Huh-7 [1]; “Not Active” in data set [2]; “Active” in data set [3]; “Not Active” with A549 [5]; “Active” in data set [7]; “Not Active” in the data set with A549 [8]. The Activity entry is given as “Active” in data set [9]; “Active” in data set [10]; “Not Active” in the data set on Huh-7 [12]; “Active” in data set [13]; “Dose-dependent effect” in [14]. Also, the figures for the fold induction at 24 h, 0.5 µM at CYP1A1 (via AhR) [4] and on CYP1B1 (via AhR) [6] were 3.28 and 1.35, respectively. In the data set with Huh-7 [11], the concentration giving a half-maximal response (EC50) stood at 9.6 µM.

Turning to `O=C1Nc2ccccc2/C1=C/c1nc2ccccc2c(=O)[nH]1`, the Activity result in data set [15] was “Active”; in [18] it was “Active”; in [19], “Active”; in data set [21], “Active”; in data set [23] it was “Not Active”; in data set [14], “Dose-dependent effect”. Further, the fold induction at 24 h, 10 µM at CYP1B1 (via AhR) [16] was 8.6; at CYP1A1 (via AhR) [17] it was 10.5; in data set [20], not above 17. In addition, the “fold change (FC)” value in data set [22] is given as 0.65. The EC50 in the data set on Huh-7 [11] came to 31.3 µM.

The term EC50 denotes the midpoint of the concentration-response curve.
